Reference: ChEMBL document CHEMBL3286187, “Synthesis, antibacterial and antitubercular activities of benzimidazole bearing substituted 2-pyridone motifs” (Eur J Med Chem, 2014)
In brackets after ≈: the same amount, converted by molar mass.

Assays:
Escherichia coli = test: Antimicrobial activity against Escherichia coli MTCC-443 after 24 hrs by broth dilution method; type: functional; conditions: MTCC-443, 24 h
In short: (§1)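 NCCLS broth dilution in Mueller Hinton broth with 2% DMSO as vehicle. Primary screen at 1000, 500 and 250 µg/mL; actives retested at 200 to 6.25 µg/mL. Inoculum 10⁶ CFU/mL, set by turbidity. Incubated 24 h at 37 °C; growth read visually and spectrophotometrically. MIC is the lowest concentration arresting growth. Chloramphenicol was the positive control; DMSO and water were negative controls.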

Pseudomonas aeruginosa = test: Antimicrobial activity against Pseudomonas aeruginosa MTCC-1688 after 24 hrs by broth dilution method; type: functional; conditions: MTCC-1688, 24 h; in short: as §1
Staphylococcus aureus [1] = test: Antimicrobial activity against Staphylococcus aureus MTCC-96 after 24 hrs by broth dilution method; type: functional; conditions: MTCC-96, 24 h; in short: as §1
Streptococcus pyogenes = test: Antimicrobial activity against Streptococcus pyogenes MTCC-442 after 24 hrs by broth dilution method; type: functional; conditions: MTCC-442, 24 h; in short: as §1
[2] = test system: Mycobacterium tuberculosis; test: Antitubercular activity against Mycobacterium tuberculosis H37Rv ATCC 27294 after 5 to 8 days by BACTEC 12B method; type: functional
Vero = test: Cytotoxicity against african green monkey Vero cells after 72 hrs by MTS-PMS method; type: cell-based; conditions: Chlorocebus sabaeus
In short: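 Vero cells in DMEM with 10% FBS at 37 °C, 5% CO2, diluted to 10^6 cells/mL. Threefold serial dilutions gave final […] to 0.12 µg/mL with 1% DMSO. Incubated 72 h, washed with HBSS, then MTS-PMS (100:20) added for 3 h; absorbance read at 490 nm. Triplicate wells, assay repeated three times. Controls set as 100% viability; IC50 taken as 50% growth inhibition.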

Staphylococcus aureus [3] = test: Antimicrobial activity against methicillin-resistant Staphylococcus aureus ATCC 43300 after 24 hrs by broth dilution method; type: functional; conditions: ATCC 43300, 24 h
In short: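 Broth dilution per NCCLS in Mueller Hinton broth; compounds in 2% DMSO, 1000 µg/mL stock; primary screen 1000, 500, 250 µg/mL, then secondary dilutions 200 to 6.25 µg/mL. Inoculum 10⁶ CFU/mL by turbidity; 24 h at 37 °C, growth read visually and spectrophotometrically. MIC = lowest concentration arresting growth. DMSO/water negative control; chloramphenicol positive control.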

`C/C(=N\NC(=O)CC#N)c1nc2ccccc2[nH]1` gave an MIC (Escherichia coli) of over 1000 µg/mL, an MIC (Pseudomonas aeruginosa) of over 1000 µg/mL and an MIC (Staphylococcus aureus [1]) of 1000 µg/mL (≈ 4150 µM). For the same compound, the MIC (Streptococcus pyogenes) was 1000 µg/mL (≈ 4150 µM) and the MIC [2] was over 39.4 µg/mL.

`C/C(=N\n1c(N)c(C#N)c(-c2ccc([N+](=O)[O-])cc2)c(C#N)c1=O)c1nc2ccccc2[nH]1` was tested, and the MIC (Escherichia coli) was 500 µg/mL (≈ 1140 µM), the MIC (Pseudomonas aeruginosa) was 500 µg/mL (≈ 1140 µM) and the MIC (Staphylococcus aureus [1]) was 500 µg/mL (≈ 1140 µM). The MIC (Streptococcus pyogenes) was 500 µg/mL (≈ 1140 µM) and the MIC [2] was over 39.4 µg/mL.

For `C/C(=N\n1c(/N=C/c2ccccc2)c(C#N)c(-c2ccc([N+](=O)[O-])cc2)c(C#N)c1=O)c1nc2ccccc2[nH]1`, the MIC (Escherichia coli) was 500 µg/mL (≈ 950 µM), the MIC (Pseudomonas aeruginosa) was 500 µg/mL (≈ 950 µM) and the MIC (Staphylococcus aureus [1]) was 500 µg/mL (≈ 950 µM). For the same compound, the MIC (Streptococcus pyogenes) was 500 µg/mL (≈ 950 µM), the MIC [2] was 35.2 µg/mL (≈ 66.9 µM) and the IC50 (Vero) was 17.6 µg/mL (≈ 33.4 µM).

Compound `C/C(=N\n1c(/N=C/c2ccccc2O)c(C#N)c(-c2ccc([N+](=O)[O-])cc2)c(C#N)c1=O)c1nc2ccccc2[nH]1` has an MIC (Escherichia coli) of 500 µg/mL (≈ 922 µM), an MIC (Pseudomonas aeruginosa) of 500 µg/mL (≈ 922 µM) and an MIC (Staphylococcus aureus [1]) of 500 µg/mL (≈ 922 µM). For the same compound, the MIC (Streptococcus pyogenes) was 250 µg/mL (≈ 461 µM), the MIC [2] was 31.6 µg/mL (≈ 58.3 µM) and the IC50 (Vero) was 19.8 µg/mL (≈ 36.6 µM).

Work on `C/C(=N\n1c(/N=C/c2cccc(O)c2)c(C#N)c(-c2ccc([N+](=O)[O-])cc2)c(C#N)c1=O)c1nc2ccccc2[nH]1` yielded an MIC (Escherichia coli) of 500 µg/mL (≈ 922 µM), an MIC (Pseudomonas aeruginosa) of 250 µg/mL (≈ 461 µM) and an MIC (Staphylococcus aureus [1]) of 100 µg/mL (≈ 184 µM). It also gave an MIC (Streptococcus pyogenes) of 500 µg/mL (≈ 922 µM), an MIC [2] of 30.2 µg/mL (≈ 55.6 µM) and an IC50 (Vero) of 17 µg/mL (≈ 31.3 µM).

Compound `C/C(=N\n1c(/N=C/c2ccc(O)cc2)c(C#N)c(-c2ccc([N+](=O)[O-])cc2)c(C#N)c1=O)c1nc2ccccc2[nH]1` has an MIC (Escherichia coli) of 250 µg/mL (≈ 461 µM), an MIC (Pseudomonas aeruginosa) of 500 µg/mL (≈ 922 µM) and an MIC (Staphylococcus aureus [1]) of 500 µg/mL (≈ 922 µM). It also gave an MIC (Streptococcus pyogenes) of 250 µg/mL (≈ 461 µM), an MIC [2] of 30.9 µg/mL (≈ 56.9 µM) and an IC50 (Vero) of 13.7 µg/mL (≈ 25.3 µM).

`C/C(=N\n1c(/N=C/c2cccc(F)c2)c(C#N)c(-c2ccc([N+](=O)[O-])cc2)c(C#N)c1=O)c1nc2ccccc2[nH]1` gave an MIC (Escherichia coli) of 100 µg/mL (≈ 184 µM), an MIC (Pseudomonas aeruginosa) of 250 µg/mL (≈ 459 µM) and an MIC (Staphylococcus aureus [1]) of 100 µg/mL (≈ 184 µM). It also gave an MIC (Streptococcus pyogenes) of 125 µg/mL (≈ 230 µM), an MIC [2] of 25.4 µg/mL (≈ 46.6 µM) and an IC50 (Vero) of 23.6 µg/mL (≈ 43.4 µM).

`C/C(=N\n1c(/N=C/c2ccc(F)cc2)c(C#N)c(-c2ccc([N+](=O)[O-])cc2)c(C#N)c1=O)c1nc2ccccc2[nH]1` gave an MIC (Escherichia coli) of 250 µg/mL (≈ 459 µM), an MIC (Pseudomonas aeruginosa) of 250 µg/mL (≈ 459 µM) and an MIC (Staphylococcus aureus [1]) of 250 µg/mL (≈ 459 µM). The MIC (Streptococcus pyogenes) was 100 µg/mL (≈ 184 µM), the MIC [2] was 27.1 µg/mL (≈ 49.8 µM) and the IC50 (Vero) was 24.8 µg/mL (≈ 45.5 µM).

`C/C(=N\n1c(/N=C/c2ccccc2Cl)c(C#N)c(-c2ccc([N+](=O)[O-])cc2)c(C#N)c1=O)c1nc2ccccc2[nH]1` showed an MIC (Escherichia coli) of 100 µg/mL (≈ 178 µM), an MIC (Pseudomonas aeruginosa) of 125 µg/mL (≈ 223 µM) and an MIC (Staphylococcus aureus [1]) of 50 µg/mL (≈ 89.1 µM). It also gave an MIC (Streptococcus pyogenes) of 62.5 µg/mL (≈ 111 µM), an MIC [2] of 2.65 µg/mL (≈ 4.72 µM) and an IC50 (Vero) of over 39.4 µg/mL.

`C/C(=N\n1c(/N=C/c2cccc(Cl)c2)c(C#N)c(-c2ccc([N+](=O)[O-])cc2)c(C#N)c1=O)c1nc2ccccc2[nH]1` gave an MIC (Escherichia coli) of 50 µg/mL (≈ 89.1 µM), an MIC (Pseudomonas aeruginosa) of 62.5 µg/mL (≈ 111 µM) and an MIC (Staphylococcus aureus [1]) of 25 µg/mL (≈ 44.6 µM). The MIC (Streptococcus pyogenes) was 50 µg/mL (≈ 89.1 µM), the MIC (Staphylococcus aureus [3]) was over 50 µg/mL and the MIC [2] was 0.85 µg/mL (≈ 1.52 µM). It also gave an IC50 (Vero) of over 39.4 µg/mL.

`C/C(=N\n1c(/N=C/c2ccc(Cl)cc2)c(C#N)c(-c2ccc([N+](=O)[O-])cc2)c(C#N)c1=O)c1nc2ccccc2[nH]1` showed an MIC (Escherichia coli) of 100 µg/mL (≈ 178 µM), an MIC (Pseudomonas aeruginosa) of 100 µg/mL (≈ 178 µM) and an MIC (Staphylococcus aureus [1]) of 62.5 µg/mL (≈ 111 µM). The MIC (Streptococcus pyogenes) was 50 µg/mL (≈ 89.1 µM), the MIC [2] was 1.79 µg/mL (≈ 3.19 µM) and the IC50 (Vero) was over 39.4 µg/mL.
